Assay results taken from ChEMBL document CHEMBL4477209, “Indole-2-carboxamide-based MmpL3 Inhibitors Show Exceptional Antitubercular Activity in an Animal Model of Tuberculosis Infection” (J Med Chem, 2016).
Converted amounts (≈) assume the structure as drawn. The source made the active and inactive calls. The calls are words filed in the database; no cut-off is given here.

Legend:
[1] = target: T1, Nuclear receptor subfamily 1 group I member 3 (Homo sapiens, UniProt Q14994); test: Transactivation of CAR (unknown origin) assessed as upregulation of CYP2B6; format: ADME
T1 sequence (Q14994 whole entry): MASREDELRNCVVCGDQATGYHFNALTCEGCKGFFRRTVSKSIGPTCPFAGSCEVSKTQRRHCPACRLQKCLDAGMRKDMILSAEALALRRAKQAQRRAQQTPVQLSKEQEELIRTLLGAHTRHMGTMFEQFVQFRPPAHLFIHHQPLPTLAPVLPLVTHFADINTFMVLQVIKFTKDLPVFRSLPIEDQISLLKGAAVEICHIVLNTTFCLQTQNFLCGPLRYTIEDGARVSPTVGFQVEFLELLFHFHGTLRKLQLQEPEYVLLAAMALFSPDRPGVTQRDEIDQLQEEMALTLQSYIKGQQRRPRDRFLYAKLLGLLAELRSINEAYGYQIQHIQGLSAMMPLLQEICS
Summary of the method: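 Nuclear receptor reporter-gene induction assay, with reporters coupled to PXR, CAR or AhR. Compound was tested at 0.1–1, 3 and 8 μg/mL. Positive controls were rifampin for PXR, CITCO for CAR and 3-methylcholanthrene for AhR.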

[2] = tested on: Mycobacterium tuberculosis H37Rv; test: Inhibition of MmpL3 in clinical isolates of drug sensitive Mycobacterium tuberculosis H37Rv after 7 to 14 days by alamar blue assay
[3] = tested on: Mycobacterium tuberculosis; test: Antimycobacterial activity against Mycobacterium tuberculosis H37Rv grown on serum isolated from 10 mg/kg, po treated BALB/c mouse for 30 to 120 mins assessed as reduction in bacterial growth followed by bacterial addition incubated for 7 days by alamar blue reagent based serum inhibition titration assay; format: functional, organism-based
Summary of the method: (§1)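 Six-week-old female BALB/c mice (20 g) given one oral dose as suspension in 0.5% CMC in water; isoniazid 10 mg/kg as positive control, vehicle as negative. Serum collected at 30, 60 and 120 min, pooled from three mice per time point, 2-fold serially diluted. 10^4 CFU H37Rv added per well, 7 days at 37 °C. alamarBlue added for 16−18 h, fluorescence read at Ex544/Em590 and plotted against serum titration.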

[4] = Oral bioavailability in BALB/c mouse at 10 mg/kg administered for 30 to 120 mins followed by Mycobacterium tuberculosis H37Rv addition to compound treated serum incubated for 7 days by alamar blue reagent based serum inhibition titration assay; format: ADME, organism-based; settings: in vivo; summary of the method: as §1
[5] = Mutagenicity in Salmonella typhimurium TA98 assessed as increase in ratio of revertant colonies in presence of S9 liver fraction relative to control; format: toxicity, subcellular; settings: salmonella enterica subsp. enterica serovar typhimurium

Clc1ccc(-c2nc3sccn3c2/C=N/OCc2ccc(Cl)c(Cl)c2)cc1
Activity [1]: Active

NNC(=O)c1ccncc1 [ISONIAZID]
MIC90 [2]: 290 nM (≈ 0.0398 µg/mL)
Activity [3]: Active
Drug uptake [4]: Active

Nc1ccc2cc3ccccc3cc2c1 [2-AMINOANTHRACENE]
fold change (FC) [5]: 173
